Compound activity: PubChem BioAssay, Sanford-Burnham Center for Chemical Genomics
This is a sample that favours compounds with a hit; in the whole collection about 3% have one here.
SENP6 inh = inhibitors of human SENP6 protease; AID 2599; 1.8% of 330,000 active; inhibition, % at 10 µM; Q9GZR1; Recombinant SENP6 catalytic domain, aminoluciferin luminescence;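 active = inhibition above about 50% at the single tested dose, limit read from the data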
SENP8 block-1 = blocks the human protease SENP8; Q96LD8; purified SENP8, Z-RLRGG-aminoluciferin cleavage, luminescence; inhibition, % at 10 µM; 1.2% of 330,000 active; in the data active = inhibition above about 50%
SENP8 block-2 = blocks human SENP8 cleavage of Nedd8 substrate | AID 602440 | recombinant SENP8, Nedd8 substrate fluorescence | inhibition, % at 20 µM | 0.64% of 360,000 active | Q96LD8; in the data active = inhibition mostly above about 40%, no sharp cut-off; inactive = mostly below about 27%
Apaf1 inhib = blocks human Apaf-1 apoptosome activity; inhibition, % at 20 µM; 0.71% of 330,000 active; reconstituted apoptosome caspase-3 activity, DEVD-Rh110 fluorescence; AID 489030; active = inhibition of at least 40% at 20 µM
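Material: cell-free apoptosome with Apaf-1, procaspase-3 and caspase-9; Buffer or medium: Hepes pH 7.5 with detergent and BSA; Reagent: cytochrome c trigger plus (Z-DEVD)2-Rh110 caspase-3 substrate; Times: compound with Apaf-1, dATP, procaspase-3 30 min, then 50 min reaction, room temperature; Technique: Rh110 fluorescence intensity.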
SENP7 block = SENP7 protease inhibition | recombinant SENP7, Z-RLRGG-aminoluciferin luminescence, 40 min | inhibition, % at 5 µM | Q9BQF6 | 1.5% of 330,000 active;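 active = inhibition above about 50% at the single test dose, limit read from the data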
UBC13 polyUb = blocks human UBC13 polyubiquitin chain formation | TR-FRET | 0.47% of 330,000 active | inhibition, % at 20 µM; in the data active = inhibition above about 45%, passing the limit was not always enough
Target sequence (P61088 whole entry, looked up): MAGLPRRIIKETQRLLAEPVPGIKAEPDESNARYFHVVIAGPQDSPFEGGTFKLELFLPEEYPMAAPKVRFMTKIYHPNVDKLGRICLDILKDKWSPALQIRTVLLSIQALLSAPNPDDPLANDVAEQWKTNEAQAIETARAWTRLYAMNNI
SENP8 confirm = confirmation of human SENP8 protease inhibitors; shares compounds with SENP7 block; Recombinant SENP8, Z-RLRGG-aminoluciferin luminescence, 60 min; inhibition, % at 12.5 µM; 40% of 6,200 active; AID 488912;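 active = mean inhibition across replicates above about 50%, limit read from the data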
SENP6 confirm = human SENP6 inhibition, confirmed | shares compounds with SENP7 block | recombinant SENP6, Z-RLRGG-aminoluciferin luminescence | inhibition, % at 12.5 µM | 58% of 6,200 active
SENP7 conf = human SENP7 inhibition, confirmed. inhibition, % at 12.5 µM. shares compounds with SENP7 block. 69% of 6,200 active. recombinant SENP7, Z-RLRGG-aminoluciferin luminescence, 40 min
Casp3 select = caspase-3 inhibition (SENP selectivity assay). shares compounds with SENP7 block. purified caspase-3, Z-DEVD-aminoluciferin luminescence, 60 min. inhibition, % at 12.5 µM. 60% of 6,200 active. AID 488918;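 active = mean inhibition above about 50%, limit read from the data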
Target sequence (P42574 28-227 limits assumed): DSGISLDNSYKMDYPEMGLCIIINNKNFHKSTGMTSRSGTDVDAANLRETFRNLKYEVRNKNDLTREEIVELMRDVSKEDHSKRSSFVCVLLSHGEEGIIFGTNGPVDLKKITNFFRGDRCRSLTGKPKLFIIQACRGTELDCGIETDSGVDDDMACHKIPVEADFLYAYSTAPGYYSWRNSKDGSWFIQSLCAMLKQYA
SENP luc ctr = luminescence interference (SENP counter-screen); shares compounds with SENP7 block; Pre-incubated SENP8/Z-RLRGG-aminoluciferin, luciferase luminescence interference; inhibition, % at 12.5 µM; 39% of 6,200 active;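 active = mean inhibition above about 50% when retested at one dose, limit read from the data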
A number is an active result; - = inactive; . = no result shown.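 Rule for the calls, unless noted: active = mean inhibition above about 50% in the one-dose retest (limit read from the data); inactive = the rest.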

SMILES | SENP6 inh | SENP8 block-1 | SENP8 block-2 | Apaf1 inhib | SENP7 block | UBC13 polyUb | SENP8 confirm | SENP6 confirm | SENP7 conf | Casp3 select | SENP luc ctr
CCOC(=O)[C@]12Cc3c(cc(OC)c(OC)c3OC)[C@H]1N(Cc1ccccc1)C(=O)c1cc(OC)ccc12 | . | . | - | . | . | . | . | . | . | . | .
O=C(O)c1ccc(/C=C/C(=O)c2ccc3c(c2)OCCCO3)cc1 | 60 | - | - | - | - | - | 70 | 57 | 74 | - | 78
COC(=O)C[C@@H]1C=C[C@H](NC(=O)Nc2ccc(OC)cc2)[C@@H](CO)O1 | . | . | - | . | . | . | . | . | . | . | .
CCOC(=O)N(C)c1c(CC)nc2c(OCc3ccccc3C)cccn12 | . | . | - | . | . | . | . | . | . | . | .
Cc1cc2nc(-c3ccc(F)cc3)c(CC(C)(C)C)n2c(C)c1Br | . | . | - | . | . | . | . | . | . | . | .
COc1ccc(NC(=O)c2cc(-c3ccccn3)nc3ccccc23)c(OC)c1 | - | - | - | - | - | - | . | . | . | . | .
CCn1cnc2sc(-c3ccccc3)cc2c1=O | 58.2 | - | - | - | - | - | - | - | 64.7 | - | -
Cc1ccccc1/C=C1\CCCc2ccccc2C1=O | 88 | 95 | - | - | 97 | - | 95 | 98 | 102 | 93 | 94
O=C1c2ccccc2-c2onc3ccc(N4CCCC4)c1c23 | . | . | 80.8 | . | . | . | . | . | . | . | .
CCOC(=O)CCc1nc2ccccc2[nH]1 | - | - | - | - | - | - | . | . | . | . | .
CCOc1cccc(/C=N/NC(=O)c2ccc3c(c2)OCCO3)c1O | - | - | - | - | - | - | . | . | . | . | .
COc1ccc(N=CC2=C(O)c3ccccc3C2=O)cc1 | 95 | 93 | 46 | - | 99 | - | - | 67 | - | 89 | -
Cc1c(C(=O)Oc2ccc(-c3cnc4ccccc4n3)cc2)cccc1[N+](=O)[O-] | - | - | - | - | - | - | . | . | . | . | .
CCOc1cc(C=O)cc(N=Nc2cccc([N+](=O)[O-])c2)c1O | 83 | 82 | - | - | - | - | - | - | - | - | -
COc1cccc(-c2cc(C(=O)Nc3cccnc3)no2)c1 | 55 | 65 | - | - | 80 | - | - | 78 | 93 | 83 | -
O=C(Nc1nnc([C@@H]2C[C@H](O)[C@@H](CO)O2)s1)Nc1ccccc1Oc1ccccc1 | . | . | - | . | . | . | . | . | . | . | .
COc1ccc(CCNC(=O)CCNS(=O)(=O)c2cccc3nonc23)cc1OC | - | - | - | - | 80.1 | - | - | - | - | - | -
COc1ccc(C(=O)Nc2ccc(N3CCOCC3)cc2)cc1OC | 89.2 | 81.9 | - | - | 88.9 | - | 57.8 | 85.8 | 96.9 | 95.1 | -
O=C1C=CC2=C3c4cc(O)c(O)cc4CC3(O)COC2=C1O (stereo not given) | . | . | - | . | . | . | . | . | . | . | .
COc1ccccc1N1CCN(/N=C/c2ccc([N+](=O)[O-])cc2)CC1 | 68 | 54 | - | - | 64 | - | - | - | 91 | - | -
COc1ccc(NC(=O)c2cc(-c3cccnc3)nc3ccc(C)cc23)cc1OC | . | . | - | . | . | . | . | . | . | . | .
CN(Cc1cc([N+](=O)[O-])c2cccnc2c1O)C1CCCCC1 | - | - | . | - | - | - | . | . | . | . | .
O=C(c1cc(-c2ccc(Cl)cc2Cl)on1)N1CCOCC1 | 62.4 | - | - | - | - | - | - | - | 84.6 | 72.1 | 50.8
Cc1nc(NNC(=O)c2ccc([N+](=O)[O-])cc2)cc(-c2ccccc2)n1 | - | - | - | - | - | - | . | . | . | . | .
CC(C)c1cc(C(N)=O)c(NC(=O)c2cccc(COc3ccc(Cl)cc3)c2)s1 | 84 | - | - | - | - | - | 98 | 95 | 99 | - | 91
CN(CCCNC(=O)CSc1cc(=O)n(C)c2cc(Cl)ccc12)Cc1ccccc1 | - | - | - | - | 75.4 | - | - | - | - | - | -
C=CCOc1c(Cl)cc(CNc2ccc(C)c(Cl)c2)cc1OC | - | - | . | - | - | - | . | . | . | . | .
